Experimental data from ChEMBL document CHEMBL1275408, “A chemical genomic screen in Saccharomyces cerevisiae reveals a role for diphthamidation of translation elongation factor 2 in inhibition of protein synthesis by sordarin” (2008).
The source made the active and inactive calls. The calls are words filed in the database; no cut-off is given here.

Experiments:
Saccharomyces cerevisiae [1] = assay: Antifungal activity against Saccharomyces cerevisiae BY4741 harboring GRR1 YJR090C mutant gene by spectrophotometry; format: functional
Procedure, shortened: (§1)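 Screen of BY4741 KanMX4 deletion strains pre-grown 3 days at 28°C in YPD with G418 (150 mg/liter), then pinned into liquid SC containing GM193663. The sensitivity screen used 2 ng/ml; the resistance screen used 62.5 ng/ml, with validation at 62.5, 125 and 500 ng/ml. OD595 was read every 24 h over 5 days at 28°C. Growth was scored relative to wild type and to drug-free controls. Retests were at least in duplicate.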

Saccharomyces cerevisiae [2] = assay: Antifungal activity against Saccharomyces cerevisiae BY4741 harboring AMS1 YGL156W mutant gene by spectrophotometry; format: functional; procedure, shortened: as §1
Saccharomyces cerevisiae [3] = assay: Antifungal activity against Saccharomyces cerevisiae BY4741 harboring YDR042C mutation in unknown gene by spectrophotometry; format: functional
Procedure, shortened: (§2)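 Deletion strains from the nonessential haploid MATa BY4741 collection (KanMX4 replacement) were grown in YPD with G418 at 28°C for 3 days, then pinned into liquid SC with or without sordarin derivative GM193663 (2 ng/ml for sensitivity, 62.5 ng/ml for resistance). Cultures were kept at 28°C and read at OD595 every 24 h for 5 days. Growth was scored against wild type on the same plate and against the drug-free control. Hits were retested at least in duplicate.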

Saccharomyces cerevisiae [4] = assay: Antifungal activity against Saccharomyces cerevisiae BY4741 harboring UBX3 YDL091C mutant gene by spectrophotometry; format: functional
Procedure, shortened: (§3)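 Haploid MATa BY4741 KanMX4 deletion strains pinned from frozen stocks into YPD + G418 (150 mg/liter), grown 3 days at 28°C to confluence, then pin-replicated into SC liquid with no drug or sordarin derivative GM193663 (2 ng/ml sensitivity; 62.5 ng/ml resistance). 28°C, OD595 read every 24 h for 5 days; growth scored relative to wild type on same plate and to untreated mutant.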

Saccharomyces cerevisiae [5] = assay: Antifungal activity against Saccharomyces cerevisiae BY4741 harboring DHH1 YDL160C mutant gene by spectrophotometry; format: functional; procedure, shortened: as §1
Saccharomyces cerevisiae [6] = assay: Antifungal activity against Saccharomyces cerevisiae BY4741 harboring BAP2 YBR068C mutant gene by spectrophotometry; format: functional; procedure, shortened: as §1
Saccharomyces cerevisiae [7] = assay: Antifungal activity against Saccharomyces cerevisiae BY4741 harboring YHL041W mutation in unknown gene by spectrophotometry; format: functional; procedure, shortened: as §2
Saccharomyces cerevisiae [8] = assay: Antifungal activity against Saccharomyces cerevisiae BY4741 harboring RPL12B YDR418W mutant gene by spectrophotometry; format: functional; procedure, shortened: as §3
Saccharomyces cerevisiae [9] = assay: Antifungal activity against Saccharomyces cerevisiae BY4741 harboring AFG3 YER017C mutant gene assessed as reduction in fungal growth at 2 ng/ml by spectrophotometry; format: functional, organism-based
Procedure, shortened: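 Haploid BY4741 KanMX4 deletion strains pre-grown in YPD with G418 (150 mg/liter) for 3 days at 28°C. They were then pin-replicated into liquid SC with sordarin derivative GM193663 at 2 ng/ml, or without drug. Plates were incubated at 28°C and OD595 read every 24 h for 5 days. Growth was scored against wild type on the same plate and against the drug-free mutant. Hits were retested at least in duplicate.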

Saccharomyces cerevisiae [10] = assay: Antifungal activity against Saccharomyces cerevisiae BY4741 harboring YBR141C mutation in unknown gene by spectrophotometry; format: functional; procedure, shortened: as §3
Saccharomyces cerevisiae [11] = assay: Antifungal activity against Saccharomyces cerevisiae BY4741 harboring FUN12 YAL035W mutant gene by spectrophotometry; format: functional; procedure, shortened: as §1
Saccharomyces cerevisiae [12] = assay: Antifungal activity against Saccharomyces cerevisiae BY4741 harboring RPL1B YGL135W mutant gene by spectrophotometry; format: functional; procedure, shortened: as §3
Saccharomyces cerevisiae [13] = assay: Antifungal activity against Saccharomyces cerevisiae BY4741 harboring EAF3 YPR023C mutant gene by spectrophotometry; format: functional; procedure, shortened: as §1
Saccharomyces cerevisiae [14] = assay: Antifungal activity against Saccharomyces cerevisiae BY4741 harboring YBR255W mutation in unknown gene by spectrophotometry; format: functional; procedure, shortened: as §3
Saccharomyces cerevisiae [15] = assay: Antifungal activity against Saccharomyces cerevisiae BY4741 harboring MRPL37 YBR268W mutant gene by spectrophotometry; format: functional; procedure, shortened: as §3
Saccharomyces cerevisiae [16] = assay: Antifungal activity against Saccharomyces cerevisiae BY4741 harboring PRE9 YGR135W mutant gene by spectrophotometry; format: functional; procedure, shortened: as §3
Saccharomyces cerevisiae [17] = assay: Antifungal activity against Saccharomyces cerevisiae BY4741 harboring deletion mutation in dph3 gene at 100 ng/ml by plate assay; format: functional, organism-based
Procedure, shortened: (§4)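 Spot test on solid SC glucose plates with or without 100 ng/ml sordarin. Drops of 10^5 cells plus 10-fold serial dilutions of each dph deletion strain were spotted alongside the parental strain. Plates were incubated at 28°C for 6 days and imaged every 24 h.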

Saccharomyces cerevisiae [18] = assay: Antifungal activity against Saccharomyces cerevisiae BY4741 harboring LYS14 YDR034C mutant gene by spectrophotometry; format: functional; procedure, shortened: as §1
Saccharomyces cerevisiae [19] = assay: Antifungal activity against Saccharomyces cerevisiae BY4741 harboring deletion mutation in dph4 gene at 300 to 500 ng/ml after 24 hrs by liquid growth assay; format: functional
Saccharomyces cerevisiae [20] = assay: Antifungal activity against Saccharomyces cerevisiae BY4741 harboring CTF3 YLR381W mutant gene by spectrophotometry; format: functional; procedure, shortened: as §1
Saccharomyces cerevisiae [21] = assay: Antifungal activity against Saccharomyces cerevisiae BY4741 assessed as reduction in fungal growth up to 500 ng/ml for 72 hrs by spectrophotometry; format: functional, organism-based
Procedure, shortened: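 BY4741 grown overnight in SC (synthetic complete) medium, then inoculated into microtiter wells of SC medium containing successive twofold dilutions of sordarin starting at 500 ng/ml (range 0–500 ng/ml). Cultures incubated at 28°C, and growth followed as a growth inhibition curve.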

Saccharomyces cerevisiae [22] = assay: Antifungal activity against Saccharomyces cerevisiae BY4741 harboring MRPL36 YBR122C mutant gene by spectrophotometry; format: functional; procedure, shortened: as §3
Saccharomyces cerevisiae [23] = assay: Antifungal activity against Saccharomyces cerevisiae BY4741 harboring RPS4A YJR145C mutant gene by spectrophotometry; format: functional; procedure, shortened: as §3
Saccharomyces cerevisiae [24] = assay: Antifungal activity against Saccharomyces cerevisiae BY4741 harboring MRPL11 YDL202W mutant gene by spectrophotometry; format: functional; procedure, shortened: as §3
Saccharomyces cerevisiae [25] = assay: Antifungal activity against Saccharomyces cerevisiae BY4741 harboring MHP1 YJL042W mutant gene by spectrophotometry; format: functional; procedure, shortened: as §1
Saccharomyces cerevisiae [26] = assay: Antifungal activity against Saccharomyces cerevisiae BY4741 harboring PRR2 YDL214C mutant gene by spectrophotometry; format: functional; procedure, shortened: as §3
Saccharomyces cerevisiae [27] = assay: Antifungal activity against Saccharomyces cerevisiae BY4741 harboring MRPL3 YMR024W mutant gene by spectrophotometry; format: functional; procedure, shortened: as §3
Saccharomyces cerevisiae [28] = assay: Antifungal activity against Saccharomyces cerevisiae BY4741 harboring RPL16B YNL069C mutant gene by spectrophotometry; format: functional; procedure, shortened: as §3
Saccharomyces cerevisiae [29] = assay: Antifungal activity against Saccharomyces cerevisiae BY4741 harboring YOL079W mutation in unknown gene by spectrophotometry; format: functional; procedure, shortened: as §2
Saccharomyces cerevisiae [30] = assay: Antifungal activity against Saccharomyces cerevisiae BY4741 harboring HMI1 YOL095C mutant gene by spectrophotometry; format: functional; procedure, shortened: as §1
Saccharomyces cerevisiae [31] = assay: Antifungal activity against Saccharomyces cerevisiae BY4741 harboring SUR2 YDR297W mutant gene by spectrophotometry; format: functional; procedure, shortened: as §3
Saccharomyces cerevisiae [32] = assay: Antifungal activity against Saccharomyces cerevisiae BY4741 harboring SHE2 YKL130C mutant gene by spectrophotometry; format: functional; procedure, shortened: as §3
Saccharomyces cerevisiae [33] = assay: Antifungal activity against Saccharomyces cerevisiae BY4741 harboring deletion mutation in dph1 gene at 100 ng/ml by plate assay; format: functional, organism-based; procedure, shortened: as §4
Saccharomyces cerevisiae [34] = assay: Antifungal activity against Saccharomyces cerevisiae BY4741 harboring YDL062W mutation in unknown gene by spectrophotometry; format: functional; procedure, shortened: as §3
Saccharomyces cerevisiae [35] = assay: Antifungal activity against Saccharomyces cerevisiae BY4741 harboring RBS1 YDL189W mutant gene by spectrophotometry; format: functional; procedure, shortened: as §3

CO[C@H]1[C@@H](O)[C@H](O)[C@H](OC[C@@]23C[C@@H]4[C@H](C)CC[C@H]4[C@@]4(C=O)CC2C=C(C(C)C)[C@@]34C(=O)O)O[C@@H]1C [SORDARIN]
MIC (Saccharomyces cerevisiae [1]): > 0.5 µg/mL
MIC (Saccharomyces cerevisiae [2]): > 0.125 µg/mL
MIC (Saccharomyces cerevisiae [3]): > 0.125 µg/mL
MIC (Saccharomyces cerevisiae [4]): > 0.5 µg/mL
MIC (Saccharomyces cerevisiae [5]): > 0.125 µg/mL
MIC (Saccharomyces cerevisiae [6]): > 0.125 µg/mL
MIC (Saccharomyces cerevisiae [7]): > 0.5 µg/mL
MIC (Saccharomyces cerevisiae [8]): > 0.5 µg/mL
Activity (Saccharomyces cerevisiae [9]): Active
MIC (Saccharomyces cerevisiae [10]): > 0.5 µg/mL
MIC (Saccharomyces cerevisiae [11]): > 0.125 µg/mL
MIC (Saccharomyces cerevisiae [12]): > 0.5 µg/mL
MIC (Saccharomyces cerevisiae [13]): > 0.5 µg/mL
MIC (Saccharomyces cerevisiae [14]): > 0.5 µg/mL
MIC (Saccharomyces cerevisiae [15]): > 0.5 µg/mL
MIC (Saccharomyces cerevisiae [16]): > 0.5 µg/mL
MIC (Saccharomyces cerevisiae [17]): inactive
MIC (Saccharomyces cerevisiae [18]): > 0.5 µg/mL
Activity (Saccharomyces cerevisiae [19]): 50%
MIC (Saccharomyces cerevisiae [20]): > 0.125 µg/mL
Activity (Saccharomyces cerevisiae [21]): Active
MIC (Saccharomyces cerevisiae [22]): > 0.5 µg/mL
MIC (Saccharomyces cerevisiae [23]): > 0.0625 µg/mL
MIC (Saccharomyces cerevisiae [24]): > 0.0625 µg/mL
MIC (Saccharomyces cerevisiae [25]): > 0.125 µg/mL
MIC (Saccharomyces cerevisiae [26]): > 0.5 µg/mL
MIC (Saccharomyces cerevisiae [27]): > 0.125 µg/mL
MIC (Saccharomyces cerevisiae [28]): > 0.125 µg/mL
MIC (Saccharomyces cerevisiae [29]): > 0.5 µg/mL
MIC (Saccharomyces cerevisiae [30]): > 0.125 µg/mL
MIC (Saccharomyces cerevisiae [31]): > 0.0625 µg/mL
MIC (Saccharomyces cerevisiae [32]): > 0.125 µg/mL
MIC (Saccharomyces cerevisiae [33]): inactive
MIC (Saccharomyces cerevisiae [34]): > 0.125 µg/mL
MIC (Saccharomyces cerevisiae [35]): > 0.5 µg/mL
